Assay results as given in PubChem BioAssay AID488910 (Broad Institute, 2010).
Among all 20,000 compounds or so, about 25 (0.1%) were called active. The full list was thinned out, with actives kept by preference. Values without a mark were called inactive.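 How the source made its calls: active means mean replicate protection from cytokine-induced ATP loss at least 50% and at least 75% of replicates each reaching 50%; inconclusive means meets only one of the two criteria, mean or replicate share; inactive means fails both the mean and replicate share criteria.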

Test: preservation of ATP in cytokine-treated beta cells – cell-based, ATP luminescence, single point, primary screen (AID 488910)
Settings: INS-1E cytokine-induced death, 48 h, at 10 µM, stronger effect = higher value, normalised: neutral wells 0, positive control 100
Method in brief: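 Assay system: INS-1E rat cells / Quantity: 8000 cells per well / Medium: RPMI without phenol red, 5% FBS / Probe or stimulus: three-cytokine cocktail (IFN-γ, TNF-α, IL-1β) / Dosing: one compound concentration, pin transfer / Timing: 48 h co-treatment, 10 min post-lysis read / Technique: CellTiter-Glo luminescence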

Row | Structure (SMILES) | protection from cytokine-induced ATP loss
1 | Cc1noc(C)c1NC(=O)Nc1ccc2c(c1)C(=O)N([C@H](C)CO)C[C@H](C)[C@H](CN(C)Cc1ccc(Oc3ccccc3)cc1)O2 | -15.9%
2 | Cc1ccc(S(=O)(=O)Nc2ccc3c(c2)C(=O)N([C@H](C)CO)C[C@H](C)[C@H](CN(C)Cc2ccc(C(=O)Nc4ccccc4N)cc2)OCCCC[C@@H](C)O3)cc1 | 1.83%
3 | CC(C)NC(=O)N(C)C[C@H]1Oc2c(NC(=O)Nc3ccc(F)cc3)cccc2C(=O)N([C@@H](C)CO)C[C@@H]1C | 12.3%
4 | C[C@@H]1CN([C@@H](C)CO)C(=O)c2cc(NS(=O)(=O)c3ccc(F)cc3)ccc2O[C@@H]1CN(C)C(=O)NC1CCCCC1 | -2.78%
5 | C[C@H]1CN([C@@H](C)CO)C(=O)Cc2cc(NC(=O)Cn3cnnn3)ccc2O[C@H]1CN(C)Cc1ccc(C(=O)O)cc1 | 10.1%
6 | Cc1noc(C)c1NC(=O)Nc1ccc2c(c1)C(=O)N([C@@H](C)CO)C[C@@H](C)[C@@H](CN(C)CC1CCCCC1)O2 | 3.33%
7 | Cc1ccc(S(=O)(=O)N(C)C[C@@H]2Oc3c(NC(=O)c4ccncc4)cccc3C(=O)N([C@@H](C)CO)C[C@@H]2C)cc1 | 11.7%
8 | CC(C)NC(=O)N(C)C[C@H]1Oc2c(NS(C)(=O)=O)cccc2C(=O)N([C@@H](C)CO)C[C@H]1C | 12.8%
9 | C[C@@H]1CN([C@@H](C)CO)C(=O)c2cc(NC(=O)Nc3cccc4ccccc34)ccc2O[C@@H]1CN(C)C(=O)Nc1cccc2ccccc12 | -6.66%
10 | C[C@@H]1CN([C@H](C)CO)C(=O)Cc2cc(NC(=O)Cn3cnnn3)ccc2O[C@H]1CN(C)Cc1ccc(Cl)c(Cl)c1 | 4.05%
11 | C[C@H](CO)N1C[C@H](C)[C@H](CN(C)Cc2ccncc2)Oc2ccc(NS(=O)(=O)c3cn(C)cn3)cc2C1=O | -2.95%
12 | C[C@@H]1CCCCO[C@H](CN(C)Cc2ccccc2)[C@@H](C)CN([C@H](C)CO)C(=O)c2cc(NC(=O)Cc3ccccc3)ccc2O1 | -13%
13 | Cc1noc(C)c1NC(=O)Nc1ccc2c(c1)C(=O)N([C@@H](C)CO)C[C@H](C)[C@@H](CN(C)C(=O)Nc1ccccc1)O2 | -2.87%
14 | C[C@@H]1CN([C@@H](C)CO)C(=O)c2cccc(NC(=O)Nc3cccc4ccccc34)c2O[C@@H]1CN(C)CC1CC1 | 2.15%
15 | C[C@H]1CN([C@@H](C)CO)C(=O)Cc2cc(NS(=O)(=O)c3cccs3)ccc2O[C@@H]1CN(C)S(=O)(=O)c1cn(C)cn1 | 6.75%
16 | CC(C)NC(=O)Nc1ccc2c(c1)CC(=O)N([C@H](C)CO)C[C@@H](C)[C@@H](CN(C)C(=O)Nc1ccc3c(c1)OCO3)O2 | 9.22%
17 | C[C@@H]1CN([C@@H](C)CO)C(=O)c2cccc(NC(=O)Nc3ccc(F)cc3)c2O[C@@H]1CN(C)C(=O)Nc1ccccc1 | 7.56%
18 | C[C@@H]1CN([C@@H](C)CO)C(=O)Cc2cc(NS(=O)(=O)c3cccs3)ccc2O[C@@H]1CN(C)C(=O)Nc1ccc(C(F)(F)F)cc1 | -9.39%
19 | Cc1ccc(S(=O)(=O)Nc2ccc3c(c2)C(=O)N([C@H](C)CO)C[C@H](C)[C@@H](CN(C)C(=O)Nc2ccc4c(c2)OCO4)OCCCC[C@@H](C)O3)cc1 | -3.08%
20 | COc1ccc(NC(=O)N(C)C[C@H]2Oc3c(NC(=O)C4CC4)cccc3C(=O)N([C@@H](C)CO)C[C@@H]2C)cc1 | -1.85%
21 | COc1cc(Br)cc(/C=N/NC(=O)c2ccccn2)c1O | -83.9%
22 | CC(C)NC(=O)Nc1ccc2c(c1)C(=O)N([C@H](C)CO)C[C@H](C)[C@@H](CN(C)S(C)(=O)=O)OCCCC[C@@H](C)O2 | 1.03%
23 | C[C@H]1CN([C@@H](C)CO)C(=O)c2cccc(NC(=O)Nc3ccc(C(F)(F)F)cc3)c2O[C@@H]1CN(C)Cc1ccccc1 | -19.3%
24 | C[C@@H]1CN([C@H](C)CO)C(=O)Cc2cc(NC(=O)Nc3cccc4ccccc34)ccc2O[C@@H]1CN(C)Cc1ccc(C(F)(F)F)cc1 | -18.8%

Row | Structure (SMILES) | protection from cytokine-induced ATP loss
25 | COc1cc(/C=N/NC(=O)CCCCCCC(=O)Nc2ccccc2O)ccc1O | -6.33%
26 | C[C@@H]1CN([C@H](C)CO)C(=O)c2cccc(NS(=O)(=O)c3ccc(Cl)cc3)c2O[C@H]1CN(C)Cc1ccc(C(F)(F)F)cc1 | 6.19%
27 | COc1ccc(NC(=O)Nc2ccc3c(c2)C(=O)N([C@@H](C)CO)C[C@@H](C)[C@H](CN(C)Cc2ccc(Cl)c(Cl)c2)O3)cc1 | -22.1%
28 | C[C@H](CO)N1C[C@H](C)[C@H](CN(C)Cc2ccccc2)Oc2ccc(NC(=O)CCCCCC(=O)Nc3ccccc3N)cc2C1=O | -0.781%
29 | Cc1noc(C)c1NC(=O)N(C)C[C@H]1Oc2ccc(NC(=O)C3CCCCC3)cc2CC(=O)N([C@@H](C)CO)C[C@H]1C | 4.09%
30 | Cc1ccc(S(=O)(=O)Nc2ccc3c(c2)C(=O)N([C@@H](C)CO)C[C@@H](C)[C@H](CN(C)CC2CC2)O3)cc1 | -3.86%
31 | Cc1ccc(S(=O)(=O)N(C)C[C@@H]2Oc3c(NC(=O)Nc4ccc(F)cc4)cccc3C(=O)N([C@H](C)CO)C[C@H]2C)cc1 | 40.9%
32 | C[C@@H]1CN([C@H](C)CO)C(=O)c2cccc(NC(=O)Nc3ccccc3)c2O[C@H]1CN(C)Cc1ccccc1 | 3.52%
33 | Cc1ccc(S(=O)(=O)N(C)C[C@@H]2Oc3c(NS(=O)(=O)c4ccc(F)cc4)cccc3C(=O)N([C@@H](C)CO)C[C@H]2C)cc1 | 15.4%
34 | Cc1noc(C)c1S(=O)(=O)N(C)C[C@@H]1Oc2c(NS(=O)(=O)c3cn(C)cn3)cccc2C(=O)N([C@@H](C)CO)C[C@H]1C | 4.74%
35 | COc1ccc(NC(=O)Nc2cccc3c2O[C@H](CN(C)S(=O)(=O)c2ccc(F)cc2)[C@H](C)CN([C@H](C)CO)C3=O)cc1 | -2.75%
36 | C[C@H]1CN([C@@H](C)CO)C(=O)c2cccc(NC(=O)NC3CCCCC3)c2O[C@H]1CN(C)CC1CCCCC1 | -14.4%
37 | C[C@H](CO)N1C[C@H](C)[C@H](CN(C)CC2CC2)Oc2ccc(NC(=O)CCN3CCOCC3)cc2C1=O | -6.34%
38 | Cc1noc(C)c1NC(=O)Nc1ccc2c(c1)C(=O)N([C@H](C)CO)C[C@@H](C)[C@H](CN(C)Cc1ccncc1)O2 | 3.35%
39 | C[C@H](CO)N1C[C@H](C)[C@@H](CN(C)Cc2ccc(C(=O)Nc3ccccc3N)cc2)Oc2c(NC(=O)C3CC3)cccc2C1=O | -6.93%
40 | C[C@H](CO)N1C[C@H](C)[C@H](CN(C)C(=O)Nc2cccc3ccccc23)Oc2ccc(NS(C)(=O)=O)cc2C1=O | 4.67%
41 | Cc1ccc(S(=O)(=O)Nc2ccc3c(c2)CC(=O)N([C@@H](C)CO)C[C@H](C)[C@H](CN(C)Cc2ccccc2)O3)cc1 | 12.2%
42 | C[C@@H]1CN([C@H](C)CO)C(=O)c2cccc(NS(=O)(=O)c3ccccc3)c2O[C@@H]1CN(C)Cc1ccc(C(=O)O)cc1 | 2.31%
43 | C[C@H]1CN([C@@H](C)CO)C(=O)c2cccc(NC(=O)c3ccncc3)c2O[C@@H]1CN(C)C | 7.37%
44 | C[C@@H]1CN([C@@H](C)CO)C(=O)c2cccc(NC(=O)C3CC3)c2O[C@@H]1CN(C)Cc1ccccc1 | 1.55%
45 | C[C@@H]1CN([C@@H](C)CO)C(=O)Cc2cc(NC(=O)Cn3cnnn3)ccc2O[C@@H]1CN(C)S(=O)(=O)c1cn(C)cn1 | 10.1%
46 | Cc1ccc(S(=O)(=O)N(C)C[C@@H]2Oc3ccc(NC(=O)Nc4ccc5c(c4)OCO5)cc3C(=O)N([C@@H](C)CO)C[C@@H]2C)cc1 | 20.1%
47 | C[C@@H]1CN([C@H](C)CO)C(=O)Cc2cc(NC(=O)C3CCCCC3)ccc2O[C@@H]1CN(C)Cc1ccc(C(F)(F)F)cc1 | -23.1%
48 | C[C@@H]1CN([C@H](C)CO)C(=O)c2cc(NS(=O)(=O)c3cn(C)cn3)ccc2O[C@H]1CN(C)S(=O)(=O)c1ccc(Cl)cc1 | 0.346%

Row | Structure (SMILES) | protection from cytokine-induced ATP loss
49 | COc1ccc(NC(=O)N(C)C[C@H]2Oc3c(NC(=O)Nc4cccc5ccccc45)cccc3C(=O)N([C@H](C)CO)C[C@@H]2C)cc1 | -0.252%
50 | C[C@@H]1CN([C@@H](C)CO)C(=O)Cc2cc(NS(=O)(=O)c3cccs3)ccc2O[C@@H]1CN(C)S(=O)(=O)c1ccc(F)cc1 | 4.38%
51 | C[C@@H]1CN([C@H](C)CO)C(=O)c2cccc(NC(=O)C3CCCCC3)c2O[C@@H]1CN(C)C(=O)NC1CCCCC1 | 6.03%
52 | C[C@@H]1CN([C@@H](C)CO)C(=O)c2cc(NC(=O)CCN3CCOCC3)ccc2O[C@H]1CN(C)C(=O)NC1CCCCC1 | 5.18%
53 | C[C@@H]1CN([C@@H](C)CO)C(=O)c2cc(NS(=O)(=O)c3ccc(Cl)cc3)ccc2O[C@H]1CN(C)C(=O)Nc1ccc(C(F)(F)F)cc1 | -4.38%
54 | COc1ccc(NC(=O)N(C)C[C@H]2Oc3ccc(N(C)C)cc3C(=O)N([C@@H](C)CO)C[C@H]2C)cc1 | 3.7%
55 | COc1ccc(NC(=O)N(C)C[C@@H]2Oc3ccc(NC(=O)CCCN(C)C)cc3CC(=O)N([C@H](C)CO)C[C@H]2C)cc1 | 7.7%
56 | CC(C)NC(=O)Nc1ccc2c(c1)C(=O)N([C@@H](C)CO)C[C@@H](C)[C@H](CN(C)Cc1ccc(Cl)c(Cl)c1)O2 | -9.43%
57 | Cc1ccc(S(=O)(=O)N(C)C[C@@H]2OCCCC[C@@H](C)Oc3ccc(NS(=O)(=O)c4ccccc4)cc3C(=O)N([C@H](C)CO)C[C@@H]2C)cc1 | -4.67%
58 | Cc1ccc(S(=O)(=O)Nc2ccc3c(c2)CC(=O)N([C@H](C)CO)C[C@@H](C)[C@H](CN(C)Cc2ccc(C(F)(F)F)cc2)O3)cc1 | 4.83%
59 | COc1ccc(CN(C)C[C@@H]2Oc3ccc(NS(=O)(=O)c4cn(C)cn4)cc3C(=O)N([C@@H](C)CO)C[C@@H]2C)cc1 | 7.8%
60 | Cc1noc(C)c1NC(=O)Nc1ccc2c(c1)CC(=O)N([C@H](C)CO)C[C@@H](C)[C@@H](CN(C)Cc1ccc(C(F)(F)F)cc1)O2 | 10.5%
61 | Cc1noc(C)c1NC(=O)Nc1cccc2c1O[C@@H](CN(C)CC1CCCCC1)[C@H](C)CN([C@@H](C)CO)C2=O | -7.27%
62 | COc1cc(/C=N\NC(=O)CCCCCCC(=O)NO)c(Br)cc1O | 77.6% (active)
63 | C[C@@H]1CCCCO[C@@H](CN(C)C(=O)CCCN(C)C)[C@@H](C)CN([C@H](C)CO)C(=O)c2cc(NC(=O)Nc3ccc(F)cc3)ccc2O1 | 9.84%
64 | C[C@@H]1CN([C@@H](C)CO)C(=O)Cc2cc(NS(=O)(=O)c3ccc(F)cc3)ccc2O[C@@H]1CN(C)S(=O)(=O)c1cccs1 | 4.79%
65 | C[C@H]1CN([C@@H](C)CO)C(=O)Cc2cc(NC(=O)Nc3cccc4ccccc34)ccc2O[C@@H]1CN(C)S(=O)(=O)c1cn(C)cn1 | 4.42%
66 | C[C@@H]1CN([C@H](C)CO)C(=O)c2cc(NC(=O)CCCCCC(=O)Nc3ccccc3N)ccc2O[C@H]1CN(C)C(=O)Nc1ccc(C(F)(F)F)cc1 | 1.3%
67 | C[C@@H]1CN([C@@H](C)CO)C(=O)c2cccc(NC(=O)Nc3ccccc3)c2O[C@H]1CN(C)Cc1ccccc1 | -11.7%
68 | C[C@@H]1CN([C@@H](C)CO)C(=O)c2cc(NC(=O)CCCN(C)C)ccc2O[C@H]1CN(C)Cc1ccccc1 | -3.08%
69 | C[C@H](CO)N1C[C@H](C)[C@H](CN(C)Cc2ccc(Oc3ccccc3)cc2)Oc2c(NC(=O)CCCCCC(=O)Nc3ccccc3N)cccc2C1=O | -9.83%
70 | COc1ccc(NC(=O)N(C)C[C@@H]2Oc3c(NC(=O)C4CCOCC4)cccc3C(=O)N([C@H](C)CO)C[C@@H]2C)cc1 | 5.6%
71 | COc1ccc(S(=O)(=O)N(C)C[C@H]2Oc3ccc(NC(=O)Nc4c(C)noc4C)cc3CC(=O)N([C@@H](C)CO)C[C@H]2C)cc1 | 6.69%
72 | COc1ccc(NC(=O)N(C)C[C@H]2Oc3ccc(NC(=O)Nc4ccc5c(c4)OCO5)cc3C(=O)N([C@H](C)CO)C[C@H]2C)cc1 | 3.2%
